According to ChEMBL document CHEMBL1799956, “Convergent synthesis and biological evaluation of 2-amino-4-(3',4',5'-trimethoxyphenyl)-5-aryl thiazoles as microtubule targeting agents” (J Med Chem, 2011):
pIC50: −log10 of the molar value. Activity calls are given as the source filed them. The calls are words filed in the database; no cut-off is given here.

Columns and labels:
[1] = system: K562; assay: Antiproliferative activity against human K562 cells assessed as growth inhibition after 72 hrs by MTT assay; format: functional, cell-based; settings: K562, 72 h
[2] = system: LoVo; assay: Antiproliferative activity against human doxorubicin-resistant LoVo cells overexpressing P-gp assessed as growth inhibition after 72 hrs by MTT assay; format: functional, cell-based
[3] = system: CCRF-CEM; assay: Antiproliferative activity against human CEM cells assessed as growth inhibition after 72 hrs by MTT assay; format: functional, cell-based
[4] = Antiproliferative activity against human vinblastine-resistant CEM/VBL100 cells overexpressing P-gp assessed as growth inhibition after 72 hrs by MTT assay; format: functional, cell-based; settings: CEM/VBL100, 72 h
[5] = target: Tubulin (Homo sapiens) (UniProt P68371+Q9H4B7+P0DPH7+P68366+Q13509+Q71U36+P04350+Q3ZCM7+P07437+P68363+Q9BQE3+Q6PEY2+Q13885+Q9BVA1+Q9BUF5); assay: Induction of microtubule disassembly in human HeLa cells assessed as complete loss of microtubules at 100 nM after 48 hrs using DAPI-staining by fluorescence microscopy; format: cell-based
In short: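 HeLa cells were exposed to 10 or 100 nM compound for 24 or 48 h, then fixed. Microtubules were stained with FITC-conjugated anti-β-tubulin antibody and imaged by confocal/fluorescence microscopy at 60× magnification.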

[6] = system: HeLa; assay: Induction of morphological changes in human HeLa cells assessed as appearance of giant interphase with multiple nuclei of different sizes at 100 nM after 24 hrs using phalloidintetramethylrhodamine B isothiocyanate staining by microscopy; format: functional, cell-based
In short: (§1)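 HeLa cells were incubated with compound for 24 h. F-actin was stained with a phalloidin–tetramethylrhodamine B isothiocyanate conjugate and nuclei were counterstained with DAPI. Cells were then examined by fluorescence microscopy.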

[7] = system: HeLa; assay: Induction of morphological changes in human HeLa cells assessed as effect on arrangement and amount of F-actin at 10 nM after 24 hrs using phalloidintetramethylrhodamine B isothiocyanate staining by microscopy; format: functional, cell-based; in short: as §1
[8] = system: HeLa; assay: Induction of morphological changes in human HeLa cells assessed as effect on arrangement and amount of F-actin at 100 nM after 24 hrs using phalloidintetramethylrhodamine B isothiocyanate staining by microscopy; format: functional, cell-based; in short: as §1
[9] = system: Jurkat; assay: Cell cycle arrest in human Jurkat cells assessed as decrease of cell population at G1 phase at 1 to 100 nM after 24 hrs using propidium iodide staining by flow cytometry; format: functional, cell-based
[10] = system: Jurkat; assay: Cell cycle arrest in human Jurkat cells assessed as decrease of cell population at S phase at 100 nM after 24 hrs using propidium iodide staining by flow cytometry; format: functional, cell-based
[11] = system: HeLa; assay: Cell cycle arrest in human HeLa cells assessed as increase of cell population at G2/M phase at 1 to 100 nM after 48 hrs using propidium iodide staining by flow cytometry; format: functional, cell-based
[12] = system: Jurkat; assay: Cell cycle arrest in human Jurkat cells assessed as increase of cell population at G2/M phase at 1 to 100 nM after 48 hrs using propidium iodide staining by flow cytometry; format: functional, cell-based
[13] = system: HeLa; assay: Cell cycle arrest in human HeLa cells assessed as decrease of cell population at G1 phase at 1 to 100 nM after 48 hrs using propidium iodide staining by flow cytometry; format: functional, cell-based
[14] = system: Jurkat; assay: Cell cycle arrest in human Jurkat cells assessed as decrease of cell population at G1 phase at 1 to 100 nM after 48 hrs using propidium iodide staining by flow cytometry; format: functional, cell-based
[15] = system: HeLa; assay: Induction of cell cycle arrest at G2/M phase in human HeLa cells assessed as decrease in phosphorylated Cdc2(Y15) expression at 10 to 100 nM after 48 hrs by Western blot analysis; format: functional, cell-based
In short: (§2)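 Immunoblot of HeLa lysates after 24 or 48 h of compound treatment at the indicated concentrations. Probed for cyclin B1, p-Cdc2 Y15 and Cdc25c. Slower-migrating Cdc25c bands were taken as a change in phosphorylation.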

[16] = system: HeLa; assay: Induction of cell cycle arrest at G2/M phase in human HeLa cells assessed as decrease in Cdc25C expression at 100 nM after 48 hrs by Western blot analysis; format: functional, cell-based; in short: as §2
[17] = system: HeLa; assay: Induction of apoptosis in human HeLa cells assessed as increase in mitochondrial ROS production at 100 nM after 48 hrs using H2DCFDA staining by flow cytometry; format: functional, cell-based
[18] = system: HeLa; assay: Induction of apoptosis in human HeLa cells assessed as decrease in Bcl2 expression at […] after 24 hrs by Western blot analysis; format: functional, cell-based
In short: (§3)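 Treated HeLa whole-cell lysates separated by SDS-PAGE and immunoblotted for PARP cleavage, Bcl-2, Bax, pro-caspase-9 and pro-caspase-2.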

[19] = system: HeLa; assay: Induction of apoptosis in human HeLa cells assessed as decrease in Bax expression at […] after 48 hrs by Western blot analysis; format: functional, cell-based; in short: as §3
[20] = system: HeLa; assay: Induction of apoptosis in human HeLa cells assessed activation of caspase 9 at […] after 24 hrs by Western blot analysis; format: functional, cell-based; in short: as §3
[21] = system: HeLa; assay: Induction of apoptosis in human HeLa cells assessed as DNA condensation at 100 uM after 24 to 48 hrs using Giemsa's staining by microscopic analysis; format: functional, cell-based
In short: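 HeLa treated 48 h, Giemsa stained and examined by light microscopy at 60× magnification.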

[22] = system: Jurkat; assay: Induction of apoptosis in human Jurkat cells assessed as DNA condensation at 100 uM after 24 to 48 hrs using Giemsa's staining by microscopic analysis; format: functional, cell-based
In short: (§4)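 Giemsa staining, then light-microscope examination of cell morphology. HeLa and Jurkat cells were exposed to compound for 24 and 48 h. Magnification 60×.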

[23] = system: Jurkat; assay: Induction of apoptosis in human Jurkat cells assessed as abnormal mitotic figures at 10 uM after 24 to 48 hrs using Giemsa's staining by microscopic analysis; format: functional, cell-based; in short: as §4
[24] = system: Jurkat; assay: Induction of apoptosis in human Jurkat cells assessed as multinucleation at 10 uM after 24 to 48 hrs using Giemsa's staining by microscopic analysis; format: functional, cell-based; in short: as §4
[25] = system: Jurkat; assay: Induction of apoptosis in human Jurkat cells assessed as formation of large cells at 10 uM after 24 to 48 hrs using Giemsa's staining by microscopic analysis; format: functional, cell-based; in short: as §4
[26] = system: Jurkat; assay: Induction of apoptosis in human Jurkat cells assessed as formation of large cells at 100 uM after 24 to 48 hrs using Giemsa's staining by microscopic analysis; format: functional, cell-based; in short: as §4
[27] = system: HeLa; assay: Induction of apoptosis in human HeLa cells assessed as reduction in p53 expression at […] after 24 hrs by Western blot analysis; format: functional, cell-based
In short: (§5)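 Western blot of HeLa whole-cell lysates, separated by SDS-PAGE and probed with antibodies to p-γH2AX Ser139, p53 and p21waf/cip1. Cells were treated at the indicated concentrations for 24 or 48 h.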

[28] = system: HeLa; assay: Induction of apoptosis in human HeLa cells assessed as reduction in p21 expression at […] after 48 hrs by Western blot analysis; format: functional, cell-based; in short: as §5
[29] = system: LoVo; assay: Fold resistance, ratio of IC50 for human doxorubicin-resistant LoVo cells overexpressing P-gp to IC50 for human LoVo cells; format: functional
In short: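 Fold resistance taken as the ratio of IC50 in the resistant line to IC50 in the parental line, each IC50 from dose-response curves of at least three independent experiments.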

[30] = system: HeLa; assay: Induction of apoptosis in human HeLa cells assessed as reduction in p21 expression at 10 to 100 nM after 24 hrs by Western blot analysis

SMILES: CCOc1ccc(-c2sc(N)nc2-c2cc(OC)c(OC)c(OC)c2)cc1
- pIC50 [1]: 10.15
- pIC50 [2]: 9.22
- pIC50 [3]: 9.05
- pIC50 [4]: 9.10
- Activity [5]: Active
- Activity [6]: Active
- Activity [7]: Active
- Activity [8]: Active
- Activity [9]: Active
- Activity [10]: Active
- Activity [11]: Active
- Activity [12]: Active
- Activity [13]: Active
- Activity [14]: Active
- Activity [15]: Active
- Activity [16]: Active
- Activity [17]: Active
- Activity [18]: inactive
- Activity [19]: Active
- Activity [20]: inactive
- Activity [21]: Active
- Activity [22]: Active
- Activity [23]: Active
- Activity [24]: Active
- Activity [25]: Active
- Activity [26]: Active
- Activity [27]: inactive
- Activity [28]: Active
- Ratio IC50 [29]: 0.9
- Activity [30]: Active
